What is called Cmax is the highest concentration seen after dosing.

Series [1] in a line: Cmax in rat at 2 mg/kg, po or 1 mg/kg, iv. It counts as ADME, organism-based. More on the design: dose 2 mg/kg. Conditions: in vivo.
A short description of series [2]: Drug recovery in fasted bile-duct cannulated Sprague-Dawley rat feces assessed as metabolically unchanged parent compound by measuring radioactivity at 5 mg/kg, po using [3H]-labeled compound measured after 48 hrs. Type of series: ADME, organism-based. To be noted: in vivo.
The nature of series [3]: Cmax in dog at 1 mg/kg, po or 0.5 mg/kg, iv. It counts as ADME, organism-based, Canis lupus familiaris. Set-up: dose 1 mg/kg. To be noted: in vivo. The method, boiled down:
(§1)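 Single-dose PK at 1 mg/kg po and 0.5 mg/kg iv. Mouse clearance is from blood; dog and rhesus clearance is from plasma. Mouse vehicle, both routes: DMSO:PEG400:water (5:40:55, v/v/v). Dog and monkey iv vehicle: PEG200:12%HPCD:water (30:12:58 v/v/v). Dog and monkey po vehicle: Imwitor:Tween (1:1 w/w).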

Series [4] can be described thus: Volume of distribution at steady state in dog at 1 mg/kg, po or 0.5 mg/kg, iv. It counts as ADME, organism-based, Canis lupus familiaris. Conditions: in vivo, read-out: Vdss. Summed up: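 Dog and rhesus monkey dosed 1 mg/kg po and 0.5 mg/kg iv. The iv vehicle was PEG200:12%HPCD:water (30:12:58 v/v/v); the po vehicle was Imwitor:Tween (1:1 w/w). Clearance was measured in plasma. Protein binding was measured in 100% serum.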

Series [5] in a line: Drug metabolism in human liver microsomes assessed as O-demethylated metabolite formation. It counts as ADME, Microsome. Background: Liver microsomes are a subcellular fraction often used to study metabolism.
A short description of series [6]: Cmax in Sprague-Dawley rat at 1.5 mg/kg, po administered as single dose measured at 6 hrs. Type of series: ADME, organism-based. Set-up: route oral, time 6 hrs, dose 1.5 mg/kg. Conditions: in vivo.
Series [7] is described as follows: Drug recovery in fasted bile-duct cannulated Sprague-Dawley rat bile assessed as metabolically unchanged parent compound at 5 mg/kg, po using [3H]-labeled compound measured after 48 hrs. It counts as ADME, organism-based. To be noted: in vivo.
Series [8] is described as follows: Cmax in rhesus monkey at 1 mg/kg, po or 0.5 mg/kg, iv. Type of series: ADME, organism-based, Macaca mulatta. More on the design: dose 1 mg/kg. To be noted: in vivo. The method, boiled down: as §1
The nature of series [9]: Drug metabolism in fasted bile-duct cannulated Sprague-Dawley rat urine assessed as oxidation of parent compound causing metabolite formation at 5 mg/kg, po using [3H]-labeled compound measured after 48 hrs. Type of series: ADME, organism-based. To be noted: in vivo.
Series [10] in a line: Metabolic stability in monkey liver microsomes assessed as metabolic turnover at 10 uM measured after 60 mins in presence of NADPH. Type of series: ADME, Macaca mulatta, Microsome. Conditions: rhesus monkey, read-out: Drug metabolism. Summed up:
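Tritiated compound incubated with rat or monkey liver microsomes supplemented with NADPH; metabolic turnover monitored.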

For `COc1ccc(C(NC(=O)c2cnc(-c3cccnn3)nc2O)c2ccc(OC)cc2)cc1`, the Cmax in [1] is 11 µM; in [3] it was 18 µM; in series [6], 6.8 µM; in series [8], 17 µM. For the same compound, the Drug recovery in series [2] is 90%; in [7] it was less than 10%. Also, in [4], the Vd stood at 0.12 L/kg. Moreover, the Drug metabolism result in [5] and in series [9] was “Metabolite_Detected” throughout. In addition, the metabolised at 1 h, 10 µM in [10] was less than 10%.

Values taken from ChEMBL document CHEMBL4765235, “Discovery of N-[Bis(4-methoxyphenyl)methyl]-4-hydroxy-2-(pyridazin-3-yl)pyrimidine-5-carboxamide (MK-8617), an Orally Active Pan-Inhibitor of Hypoxia-Inducible Factor Prolyl Hydroxylase 1-3 (HIF PHD1-3) for the Treatment of Anemia” (J Med Chem, 2016).
